Test results from ChEMBL document CHEMBL4396895, “Identification and Optimization of Novel Cathepsin C Inhibitors Derived from EGFR Inhibitors” (J Med Chem, 2019).
The source made the active and inactive calls. The calls are words filed in the database; no cut-off is given here.

Experiments:
[1] = biological target: T1, Cytochrome P450 1A2 (Homo sapiens, UniProt P05177); test: Inhibition of CYP1A2 (unknown origin); type: ADME
T1 sequence (P05177 whole entry): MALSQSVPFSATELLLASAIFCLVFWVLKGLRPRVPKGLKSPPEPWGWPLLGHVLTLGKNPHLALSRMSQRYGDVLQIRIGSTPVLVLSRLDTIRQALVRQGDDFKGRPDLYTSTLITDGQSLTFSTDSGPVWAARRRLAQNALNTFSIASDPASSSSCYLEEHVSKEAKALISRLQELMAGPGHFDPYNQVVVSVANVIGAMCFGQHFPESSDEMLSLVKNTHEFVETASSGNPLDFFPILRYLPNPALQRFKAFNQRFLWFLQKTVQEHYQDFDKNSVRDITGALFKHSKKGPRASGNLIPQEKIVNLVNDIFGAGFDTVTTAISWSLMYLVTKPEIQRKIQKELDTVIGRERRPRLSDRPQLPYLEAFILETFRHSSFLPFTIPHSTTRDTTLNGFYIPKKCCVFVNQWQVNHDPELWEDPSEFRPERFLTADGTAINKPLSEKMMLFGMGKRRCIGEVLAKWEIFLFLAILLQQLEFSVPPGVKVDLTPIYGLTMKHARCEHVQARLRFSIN
Method in brief: (§1)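 Tested against recombinant human cytochrome P450 isoforms 1A2, 2D6, 3A4, 2C9 and 2C19.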

[2] = tested on: Mus musculus; test: In vivo inhibition of CatC in C57BL/6 mouse blood at 20 mg/kg, po single dose using Gly-Phe-AFC as substrate measured 8 hrs post dose for up to 90 mins by fluorescence assay relative to control; details: C57BL/6, Blood
[3] = Bioavailability in C57BL/6 mouse at 10 mg/kg, ip by LC-MS/MS analysis; type: ADME, organism-based; details: in vivo
Method in brief: (§2)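 Male C57BL/6 mice (n = 3) were dosed with a single IV dose of 2 mg/kg or an IP or PO dose of 10 mg/kg. Vehicle: 0.5% Methocel and 0.1% Tween-80 in citrate buffer, pH 3. Blood was drawn by eye puncture at several time points and analysed by LC-MS/MS. Parameters came from noncompartmental analysis of individual animals and are reported as means.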

[4] = biological target: Epidermal growth factor receptor (Homo sapiens, UniProt P00533); test: Inhibition of EGFR (unknown origin) up to 10 uM using biotin-labelled peptide as substrate preincubated for 2 hrs followed by substrate addition and measured after 30 mins by HTRF FRET assay
Method in brief: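 EGFR WT was used at 0.1 nM final in 50 mM HEPES pH 7.0, 0.02% NaN3, 0.01% BSA, 0.1 mM orthovanadate, 10 mM MgCl2, 2.5 mM DTT, 6.25 nM SEB. It was preincubated with compound for 2 h. Biotin-peptide (1.4 μM) and ATP (20 μM) were then added for 30 min at RT. Read-out was HTRF/TR-FRET (Ex 320, Em 615/665 nm) with a sigmoidal curve fit.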

[5] = tested on: Mus musculus; test: In vivo inhibition of CatC in po dosed C57BL/6 mouse blood assessed as reduction in CatG activation administered twice daily for 6 days using N-succinyl-Ala-Ala-Pro-Phe-pNA as substrate measured up to 90 mins by fluorescence assay; type: functional, organism-based
Method in brief: (§3)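 C57BL/6 mice (20−25 g; n = 10 per group) received oral doses twice daily at 6.7, 20 or 60 mg/kg for 6 days. The vehicle group got 0.5% Methocel and 0.1% Tween-80 in 100 mM citrate buffer, pH 3. Blood was drawn by eye puncture 14 h after the last dose. Bone marrow was flushed from femurs and tibias with ice-cold RPMI 1640. Cells were lysed in 50 mM Tris pH 7.4, 750 mM NaCl, 1% Triton X-100, sonicated on ice and stored at −80 °C. Lysates were diluted by protein content, with blood diluted 5-fold more than marrow. Kinetics were followed for up to 90 min. Results are % of the vehicle mean.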

[6] = Drug uptake in C57BL/6 mouse kidney at 10 mg/kg, po by LC-MS/MS analysis; type: ADME, organism-based; details: in vivo
[7] = biological target: Cytochrome P450 3A4 (Homo sapiens, UniProt P08684); test: Inhibition of CYP3A4 (unknown origin); type: ADME; method in brief: as §1
[8] = biological target: T2, Dipeptidyl peptidase 1 (Homo sapiens, UniProt P53634); test: Inhibition of cathepsin C in human THP1 cells using H-Gly-Phe-AFC as substrate preincubated for 4 hrs followed by substrate addition and measured after 60 mins; type: cell-based
Method in brief: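 THP1 or U937 cells, grown in RPMI 1640 with 10% FBS, were seeded at 1.0 × 10^6/mL. They were preincubated with threefold serial dilutions of compound for 4 h at 37 °C. H-Gly-Phe-AFC was then added from a 100 μM solution and fluorescence was read after 60 min at 37 °C. Values are means of at least two experiments.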

[9] = biological target: T2, Dipeptidyl peptidase 1; test: Inhibition of CatL-activated recombinant human C-terminal His10-tagged cathepsin C (25 to 463 residues) expressed in mouse myeloma cells using Gly-Phe-AFC as substrate preincubated for 3 hrs followed by substrate addition and measured after 60 mins; type: cell-free
Method in brief: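 Activated rhCatC was diluted to 4.4 nM in 25 mM MES, 50 mM NaCl, 5 mM DTT, 0.01% Triton X-100, pH 6.0. It was preincubated with compound (added in 10% DMSO) for 3 h at RT. Gly-Phe-AFC was then added to 100 μM final and read as fluorescence after 60 min. IC50 came from a sigmoidal nonlinear fit; values are means of at least two experiments.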

[10] = AUC infinity in C57BL/6 mouse at 10 mg/kg, po by LC-MS/MS analysis; type: ADME, organism-based; design: dose 10 mg/kg, time infinity, route oral; details: in vivo; method in brief: as §2
[11] = Oral bioavailability in C57BL/6 mouse at 10 mg/kg by LC-MS/MS analysis; type: ADME, organism-based; details: in vivo; method in brief: as §2
[12] = Tmax in C57BL/6 mouse at 10 mg/kg, ip by LC-MS/MS analysis; type: ADME, organism-based; details: in vivo; method in brief: as §2
[13] = tested on: Mus musculus; test: In vivo inhibition of CatC in po dosed C57BL/6 mouse blood administered twice daily for 6 days using Gly-Phe-AFC as substrate measured up to 90 mins by fluorescence assay; type: functional, organism-based; method in brief: as §3
[14] = Toxicity in C57BL/6 mouse assessed as effect on WBC level at 60 mg/kg, po administered twice daily for 6 days; type: organism-based; details: in vivo, 144 h
[15] = Toxicity in C57BL/6 mouse at 60 mg/kg, po administered twice daily for 6 days; type: organism-based; details: in vivo, 144 h
[16] = Half life in C57BL/6 mouse at 2 mg/kg, iv by LC-MS/MS analysis; type: ADME, organism-based; details: in vivo; method in brief: as §2
[17] = biological target: Cytochrome P450 2C19 (Homo sapiens, UniProt P33261); test: Inhibition of CYP2C19 (unknown origin); type: ADME; method in brief: as §1
[18] = Drug uptake in C57BL/6 mouse lung at 10 mg/kg, po by LC-MS/MS analysis; type: ADME, organism-based; details: in vivo
[19] = tested on: Mus musculus; test: In vivo inhibition of CatC in po dosed C57BL/6 mouse bone marrow administered twice daily for 6 days using Gly-Phe-AFC as substrate measured up to 90 mins by fluorescence assay; type: functional, organism-based; method in brief: as §3

Question: For `C=CC(=O)Nc1cc(Oc2nc(Nc3ccc(N4CCN(C)CC4)cc3OC)ccc2N2CCCCC2)ccc1C`, which IC50 [1] is on record?
Answer: Its IC50 is over 10000 nM.

Question: What about the inhibition in vivo at 20 mg/kg [2] of the same compound?
Answer: The inhibition in vivo at 20 mg/kg was 80%.

Question: And the bioavailability [3]?
Answer: The bioavailability was 20.3%.

Question: What about the inhibition [4] of the same compound?
Answer: Its inhibition is “inactive”.

Question: What about the inhibition [5] of the same compound?
Answer: The inhibition was “Dose-dependent effect”.

Question: And the Drug uptake [6]?
Answer: The Drug uptake was “Active”.

Question: And the IC50 [7]?
Answer: The IC50 was over 10000 nM.

Question: And the IC50 [8]?
Answer: Its IC50 is 1.9 nM.

Question: What about the inhibition [8] of the same compound?
Answer: Its inhibition is “Dose-dependent effect”.

Question: And the IC50 [9]?
Answer: Its IC50 is 17 to 17.3 nM.

Question: And the AUC(0-inf) [10]?
Answer: Its AUC(0-inf) is 1360 ng·h/mL.

Question: And the bioavailability [11]?
Answer: The bioavailability was 22.3%.

Question: And the Tmax [12]?
Answer: The Tmax was 0 h.

Question: And the inhibition [13]?
Answer: Its inhibition is “Dose-dependent effect”.

Question: What about the Activity [14] of the same compound?
Answer: Its Activity is “Non-Toxic”.

Question: And the Activity [15]?
Answer: The Activity was “Non-Toxic”.

Question: What about the half-life [16] of the same compound?
Answer: The half-life was 1.62 h.

Question: And the IC50 [17]?
Answer: Its IC50 is over 10000 nM.

Question: What about the Drug uptake [18] of the same compound?
Answer: Its Drug uptake is “Active”.

Question: What about the inhibition [19] of the same compound?
Answer: Its inhibition is “Dose-dependent effect”.
